Assay outcomes deposited in PubChem by The Scripps Research Institute Molecular Screening Center.
Sampled rows, rich in hits. Any-hit rate of the full collection: about 1.8%.
M5 PAM: human M5 muscarinic receptor positive allosteric modulators, primary screen, CHO-K1 cells, Fluo-8 calcium fluorescence; CHO-K1 hM5, ACh EC20 PAM; 0% = ACh EC20, 100% = ACh EC100; activation, % at 3 µM; Muscarinic acetylcholine receptor M5 (Homo sapiens), P08912; hit rate 0.3% among 360,000; AID 624038, 2012;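 active = activation above the run cutoff, the mean activation of all test compounds plus 3 SD, cut at about 18% in these data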
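system = human M5 receptor in CHO-K1 cells | reagent = EC20 acetylcholine as agonist stimulus | compound dosing = single-point, 3 µM nominal | incubation = Fluo-8 loading 80 min at 37 °C plus 30 min room temperature | detection = Fluo-8 calcium dye fluorescence, kinetic read | benchmarks = low control EC20 acetylcholine (0%), high control EC100 acetylcholine (100%)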
M4 antag: human M4 muscarinic receptor antagonists, primary screen, CHO cells, Fluo-8 calcium fluorescence | AID 624125, 2012 | hit rate 0.73% among 360,000 | CHO-hM4 cells, ACh EC80 | inhibition, % at 3 µM | Muscarinic acetylcholine receptor M4 (Homo sapiens), P08173;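 active = inhibition above its plate's cutoff, the mean inhibition of sample wells plus 3 SD, cut at about 27% in these data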;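 also: 0% = acetylcholine EC80 with DMSO and 100% = DMSO without agonist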
Target sequence (P08173 whole entry, looked up): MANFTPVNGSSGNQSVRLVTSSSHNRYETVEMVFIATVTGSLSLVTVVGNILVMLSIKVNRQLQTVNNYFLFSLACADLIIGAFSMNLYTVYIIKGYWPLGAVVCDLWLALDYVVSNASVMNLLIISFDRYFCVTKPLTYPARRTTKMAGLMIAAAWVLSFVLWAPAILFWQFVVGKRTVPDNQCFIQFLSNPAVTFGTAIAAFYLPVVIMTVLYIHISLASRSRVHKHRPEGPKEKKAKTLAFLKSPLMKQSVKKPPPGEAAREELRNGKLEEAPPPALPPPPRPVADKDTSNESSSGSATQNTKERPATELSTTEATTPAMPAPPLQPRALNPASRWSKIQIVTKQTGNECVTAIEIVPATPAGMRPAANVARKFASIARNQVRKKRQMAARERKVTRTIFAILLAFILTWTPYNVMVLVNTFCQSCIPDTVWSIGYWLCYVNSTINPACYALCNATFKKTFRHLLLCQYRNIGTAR
M4 ag: human M4 muscarinic receptor agonists, primary screen, CHO-K1 cells, Fluo-8 calcium fluorescence; activation, % at 3 µM; Muscarinic acetylcholine receptor M4 (Homo sapiens), P08173; CHO-K1 hM4/Gqi5; vehicle 0%, full acetylcholine response 100%; hit rate 0.14% among 360,000;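 active = activation above the run mean over all test wells plus 3 SD, cut at about 32% in these data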;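 also: peak over basal fluorescence ratio per well then scaled between controls; 0% = DMSO wells and 100% = acetylcholine at EC100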
M4 PAM: human M4 muscarinic receptor positive allosteric modulators, primary screen, CHO-K1 cells, Fluo-8 calcium fluorescence; activation, % at 3 µM; hit rate 0.4% among 360,000; AID 624126, 2012; Muscarinic acetylcholine receptor M4 (Homo sapiens), P08173; CHO-K1 hM4/Gqi5, ACh EC20; 0% = ACh EC20, 100% = maximal ACh;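 active = activation above its plate's cutoff, the mean activation of sample wells plus 3 SD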
M5 antag: human M5 muscarinic receptor antagonists, primary screen, CHO cells, Fluo-8 calcium fluorescence; Muscarinic acetylcholine receptor M5 (Homo sapiens), P08912; CHO-hM5 cells, ACh EC80; inhibition, % at 3 µM; hit rate 0.59% among 360,000; AID 624040, 2012;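 active = inhibition above a per-plate cutoff, the mean of that plate's test compounds plus 3 SD, cut at about 27% in these data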;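 also: 0% = acetylcholine EC80 with DMSO and 100% = DMSO without agonist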
M5 ag: human M5 muscarinic receptor agonists, primary screen, CHO-K1 cells, Fluo-8 calcium fluorescence. Muscarinic acetylcholine receptor M5 (Homo sapiens), P08912. CHO-K1 hM5 cells; 0% DMSO wells, 100% maximal acetylcholine response. activation, % at 3 µM. hit rate 0.19% among 360,000;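 active = activation above the run's mean over test compounds plus 3 SD, cut at about 23% in these data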;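 also: signal is peak over basal fluorescence ratio across the kinetic read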
Numbers without * were called inactive; ! = a repeat was not active.

For Cc1ccc(N(C)S(=O)(=O)c2cccc(C(=O)OCC(=O)c3c(N)n(C)c(=O)n(C)c3=O)c2)cc1 the results were M5 PAM -33.1, M4 antag 29.6*, M4 ag 22.2, M4 PAM -11.2, M5 antag 14.0 and M5 ag 2.8.
`Cc1cc(C(=O)N/N=C/c2ccc(-c3ccc([N+](=O)[O-])cc3C)o2)n[nH]1` gave M5 PAM -5.0, M4 antag 0.0, M4 ag 1.7, M4 PAM 0.7, M5 antag 9.9 and M5 ag -2.8.
CC(C)N(CC#CCC(O)(c1ccccc1)c1ccccc1)CCO was read as M5 PAM 2.1, M4 antag -4.7, M4 ag 1.6, M4 PAM -12.3, M5 antag -15.6 and M5 ag -10.6.
Screening CC(=O)Nc1scc(C)c1-c1nc2ccccc2s1 returned M5 PAM -3.0, M4 antag -4.5, M4 ag -0.5, M4 PAM -5.9, M5 antag 10.4 and M5 ag -4.3.
For CCOc1ccccc1N1CCN(c2ncnc3scc(-c4ccc(OC)cc4)c23)CC1 the results were M5 PAM -15.2, M4 antag 26.9*, M4 ag 7.9, M4 PAM -12.7, M5 antag 14.3 and M5 ag -5.4.
Screening COc1cc(OC)cc(OC2(C)CCN(Cc3ccc(OC(C)C)cc3)C2)c1 (stereo not given) returned M5 PAM -14.9, M4 antag 53.4*, M4 ag 1.8, M4 PAM -9.9, M5 antag 11.4 and M5 ag 0.3.
CN(C)S(=O)(=O)c1cccc(C(=O)OCC(=O)c2c(N)n(C)c(=O)n(C)c2=O)c1 was read as M5 PAM -1.7, M4 antag -8.5, M4 ag 4.0, M4 PAM 2.4, M5 antag 5.8 and M5 ag -1.4.
For CC1CCN(S(=O)(=O)c2ccc(N=NC3=C(O)CC(C)(C)CC3=O)cc2)CC1 the results were M5 PAM -3.1, M4 antag -10.8, M4 ag 0.7, M4 PAM 5.7, M5 antag 2.5 and M5 ag -2.7.
For C[C@@H]1CC=C[C@H]2[C@H]1C(=O)N(Cc1ccccc1)[C@H]2c1ccc2ccccc2c1 the results were M5 PAM 0.9, M4 antag -1.9, M4 ag 0.0, M4 PAM -3.8, M5 antag 5.4 and M5 ag 4.3.
For Cc1ccc(O)c(NC(=S)NC(=O)Cc2ccc(Cl)cc2)c1 the results were M5 PAM -30.6, M4 antag 99.9*, M4 ag 140.0*, M4 PAM -18.4, M5 antag 81.4* and M5 ag 60.9*.
CC1CN(S(=O)(=O)c2cccc(C(=O)Nc3ccccc3N3CCCC3)c2)CC(C)O1 (stereo not given) was read as M5 PAM -4.1, M4 antag 16.6, M4 ag 0.7, M4 PAM -4.1, M5 antag 4.8 and M5 ag -6.4.
`CCN(CC)CCN1C(=O)c2ccccc2NC1c1ccc(F)cc1` (stereo not given) gave M5 PAM 3.0, M4 antag 2.5, M4 ag 0.4, M4 PAM -6.8, M5 antag -8.0 and M5 ag -7.7.
`COCn1c(-c2ccccc2)nc2ccccc21` gave M5 PAM 2.8, M4 antag -3.3, M4 ag 0.6, M4 PAM 28.8*, M5 antag -11.5 and M5 ag -3.5.
Screening NC(Cc1ccc(Cl)cc1)c1csc(Nc2ccc(-c3ccccc3)nn2)n1 (stereo not given) returned M5 PAM 3.5, M4 antag 18.1, M4 ag 38.1*, M4 PAM -0.7, M5 antag 7.7 and M5 ag 6.7.
Screening C=CCNC(=S)N/N=C/c1ccc(C)cc1C returned M5 PAM 21.2*, M4 antag -11.4, M4 ag -1.1, M4 PAM 6.4, M5 antag -14.6 and M5 ag 1.1.
Screening CC(C)c1[nH]nc2c1C1(CCN(Cc3ccccc3)CC1)C(C#N)=C(N)O2 returned M5 PAM 1.1, M4 antag 32.2*, M4 ag 3.2, M4 PAM 14.2, M5 antag 1.6 and M5 ag -2.9.
For O=S(=O)(c1ccccc1F)N1CCC(Oc2ccc(-n3cnnn3)cc2)CC1 the results were M5 PAM -8.1, M4 antag 7.9, M4 ag 13.0, M4 PAM -9.2, M5 antag 9.7 and M5 ag 6.8.
Cc1ccnc(SCc2cc(=O)c(OC(=O)c3ccc(Br)o3)co2)n1 was read as M5 PAM 34.4*, M4 antag 8.6, M4 ag 0.3, M4 PAM 2.8, M5 antag 17.4 and M5 ag 0.3.
For CCNC1=C(Cl)C(=O)c2ccccc2C1=O the results were M5 PAM -7.9, M4 antag 12.1, M4 ag -0.7, M4 PAM -0.2, M5 antag -0.6 and M5 ag -5.0.
`CC(O)[C@@H](C(=O)N1CCNCC1)n1cc(CCCCN)nn1` (stereo not given in full) gave M5 PAM -4.8, M4 antag 9.3, M4 ag active, M4 PAM -20.2, M5 antag -7.4 and M5 ag 0.8.
`CC(C)(C)n1nnnc1C(c1ccccc1OC(F)(F)F)N1CCN(C/C=C/c2ccccc2)CC1` (stereo not given) gave M5 PAM -21.2, M4 antag 8.0, M4 ag 3.3, M4 PAM -11.5, M5 antag 15.1 and M5 ag -7.8.
Screening O=C(CN(c1ccc(Br)cc1)S(=O)(=O)c1ccc(Cl)c([N+](=O)[O-])c1)NCC1CCCO1 (stereo not given) returned M5 PAM 9.9, M4 antag 5.1, M4 ag -0.1, M4 PAM -0.8, M5 antag 8.0 and M5 ag 2.8.
COCCOC(=O)c1c(N)n(CCCN2CCOCC2)c2nc3ccccc3nc12 was read as M5 PAM 19.2*, M4 antag 10.2, M4 ag 0.8, M4 PAM 10.0, M5 antag -6.3 and M5 ag 3.8.
`O=C(NCC(c1ccco1)N1CCCC1)c1cccc(NS(=O)(=O)c2ccccc2)c1` (stereo not given) gave M5 PAM -7.2, M4 antag 74.4*, M4 ag 1.2, M4 PAM -18.0, M5 antag 7.3 and M5 ag -7.9.
